In ChEMBL document CHEMBL1158161, “Study of chemical stability of antivirally active 5-azacytosine acyclic nucleoside phosphonates using NMR spectroscopy” (Bioorg Med Chem, 2008):
In brackets after ≈: the same amount, converted by molar mass.

Experiments:
[1] = Stability in PBS assessed as half life; assay type: physicochemical
How it was run: (§1)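 Hydrolytic decomposition was followed by ¹H NMR on 30 mg samples in D₂O, with spectra recorded periodically. Media were 1 M glycine (pH 5.75), PBS (pH 7.4, phosphate with NaCl), or 50 mM phosphate at pH 4.0 or 10.0. Buffers were made in H₂O, lyophilized and redissolved in D₂O. Low-field signals were integrated to give a rate constant k and a half-life.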

[2] = Cytotoxicity against HEL cells; assay type: cell-based; details: human
[3] = Stability in 1 M glycine solution assessed as half life; assay type: physicochemical; how it was run: as §1
Human alphaherpesvirus 1 = test: Antiviral activity against HSV1; assay type: functional, organism-based
Human betaherpesvirus 6 = test: Antiviral activity against HHV6; assay type: functional, organism-based
Human betaherpesvirus 5 = test: Antiviral activity against HCMV; assay type: functional, organism-based
Vaccinia virus = test: Antiviral activity against vaccinia virus; assay type: functional, organism-based; details: Orthopoxvirus vaccinia
Human alphaherpesvirus 3 = test: Antiviral activity against VZV; assay type: functional, organism-based
[4] = Stability in phosphate buffer at pH 4.0 assessed as half life; assay type: physicochemical; how it was run: as §1
[5] = Stability in PBS at pH 7.4 assessed as half life; assay type: physicochemical; how it was run: as §1
[6] = Stability in phosphate buffer at pH 10.0 assessed as half life; assay type: physicochemical; how it was run: as §1
[7] = Stability in 1 M glycine solution at pH 5.8 assessed as half life; assay type: physicochemical; how it was run: as §1

| SMILES | half-life [1] [days] | CC50 [2] [µg/mL] | MCC [2] [µg/mL] | half-life [3] [days] | also measured |
| --- | --- | --- | --- | --- | --- |
| NC(N)=NC(=O)NC[C@H](O)CO | 19.6 | > 100 | > 100 | 16.1 | – |
| NC(N)=NC(=O)NC[C@@H](COC=O)OCP(=O)(O)O | 4.98 | > 100 | > 100 | 4.75 | – |
| CCCCCCCCCCCCCCCCCCOP1(=O)CO[C@@H](Cn2cnc(N)nc2=O)CO1 (stereo not given in full) | – | – | – | – | EC50 (Human alphaherpesvirus 1): 0.003 µg/mL (≈ 0.00583 µM); EC50 (Human betaherpesvirus 6): 0.008 µg/mL (≈ 0.0155 µM); EC50 (Human betaherpesvirus 5): ≤ 0.00014 µg/mL; EC50 (Vaccinia virus): 0.037 µg/mL (≈ 0.0719 µM); EC50 (Human alphaherpesvirus 3): ≤ 0.00014 µg/mL |
| NC(N)=NC(=O)NCCOCP(=O)(O)O | 39.3 | > 100 | > 100 | 26.2 | – |
| Nc1ncn(C[C@H](O)CO)c(=O)n1 | – | – | – | – | half-life [4]: 17.8 days; half-life [5]: 19.6 days; half-life [6]: 10.3 days; half-life [7]: 15.8 days |
| NC(N)=NC(=O)NC[C@H]1COP(=O)(O)CO1 | 29.7 | > 100 | > 100 | 14.7 | – |
